Measurements published in ChEMBL document CHEMBL5046323, “Discovery of Phospholipase D Inhibitors with Improved Drug-like Properties and Central Nervous System Penetrance” (ACS Med Chem Lett, 2022).
Values after ≈ are worked out from the molar mass of the structure shown.

Key:
[1] = Clearance in iv dosed rat administered as cassette dose; format: ADME, organism-based; settings: in vivo
Procedure, shortened: (§1)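 Rat IV clearance from cassette dosing; unbound clearance calculated as CL/fu.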

Phospholipase D2 = Phospholipase D2 (Homo sapiens, UniProt O14939); test: Inhibition of PLD2 (unknown origin) expressed in human HEK cells by immunoprecipitation; format: cell-based
Chain of Phospholipase D2 (O14939 whole entry): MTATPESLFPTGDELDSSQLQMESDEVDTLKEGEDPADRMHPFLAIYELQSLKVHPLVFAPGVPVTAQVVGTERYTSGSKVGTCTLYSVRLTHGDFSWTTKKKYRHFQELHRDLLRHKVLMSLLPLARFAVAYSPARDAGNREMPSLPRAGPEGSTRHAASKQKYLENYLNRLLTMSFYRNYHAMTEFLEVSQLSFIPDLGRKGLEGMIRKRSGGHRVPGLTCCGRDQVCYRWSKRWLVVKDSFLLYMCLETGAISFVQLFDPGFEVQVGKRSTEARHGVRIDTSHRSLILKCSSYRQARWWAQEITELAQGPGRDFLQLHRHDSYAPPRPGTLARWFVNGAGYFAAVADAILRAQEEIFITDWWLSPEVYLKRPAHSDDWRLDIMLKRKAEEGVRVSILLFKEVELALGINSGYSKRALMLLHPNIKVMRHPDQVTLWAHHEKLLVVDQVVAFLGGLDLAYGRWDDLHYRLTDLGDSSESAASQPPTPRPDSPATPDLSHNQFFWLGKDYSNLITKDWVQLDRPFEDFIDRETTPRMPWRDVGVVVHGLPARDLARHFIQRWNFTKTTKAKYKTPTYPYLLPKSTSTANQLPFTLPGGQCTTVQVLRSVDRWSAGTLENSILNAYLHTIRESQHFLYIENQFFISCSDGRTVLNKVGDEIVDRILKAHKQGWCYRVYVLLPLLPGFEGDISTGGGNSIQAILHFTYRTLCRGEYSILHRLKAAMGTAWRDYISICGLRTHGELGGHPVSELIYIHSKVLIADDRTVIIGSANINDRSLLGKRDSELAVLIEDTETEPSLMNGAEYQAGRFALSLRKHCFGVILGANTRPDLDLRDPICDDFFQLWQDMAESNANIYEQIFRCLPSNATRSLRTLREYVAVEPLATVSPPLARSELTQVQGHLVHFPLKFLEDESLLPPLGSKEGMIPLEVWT
Procedure, shortened: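 PLD1 or PLD2 immunoprecipitated from HEK-293 cell lysates and captured on plate with an antibody (ELISA format); 08:0 phosphatidylcholine substrate; released choline detected by Amplex Red readout.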

[2] = Kinetic solubility of compound at pH 6.8; format: physicochemical; settings: buffer, read-out: Kinetic_solubility
Procedure, shortened: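 Kinetic solubility measured at pH 6.8.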

[3] = Microsomal stability in human liver microsomes assessed as intrinsic clearance; format: ADME, Microsome; settings: read-out: CLH
Procedure, shortened: (§2)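 Intrinsic clearance (CLint) determined in rat or human liver microsomes.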

[4] = Unbound clearance in iv dosed rat administered as cassette dose; format: ADME, organism-based; settings: in vivo; procedure, shortened: as §1
[5] = Microsomal stability in rat liver microsomes assessed as intrinsic clearance; format: ADME, Microsome; settings: read-out: CLH; procedure, shortened: as §2
[6] = target: Phospholipase D1 (Homo sapiens) (UniProt Q13393); test: Inhibition of PLD1 in human Calu-1 cells assessed as reduction in d9-phosphobutanol formation by mass spectrometry-based transphosphatidylation assay
Phospholipase D1 = target: T1, Phospholipase D1 (Homo sapiens, UniProt Q13393); test: Inhibition of PLD1 (unknown origin) expressed in human HEK cells by immunoprecipitation assay; format: cell-based
T1 sequence (Q13393 whole entry): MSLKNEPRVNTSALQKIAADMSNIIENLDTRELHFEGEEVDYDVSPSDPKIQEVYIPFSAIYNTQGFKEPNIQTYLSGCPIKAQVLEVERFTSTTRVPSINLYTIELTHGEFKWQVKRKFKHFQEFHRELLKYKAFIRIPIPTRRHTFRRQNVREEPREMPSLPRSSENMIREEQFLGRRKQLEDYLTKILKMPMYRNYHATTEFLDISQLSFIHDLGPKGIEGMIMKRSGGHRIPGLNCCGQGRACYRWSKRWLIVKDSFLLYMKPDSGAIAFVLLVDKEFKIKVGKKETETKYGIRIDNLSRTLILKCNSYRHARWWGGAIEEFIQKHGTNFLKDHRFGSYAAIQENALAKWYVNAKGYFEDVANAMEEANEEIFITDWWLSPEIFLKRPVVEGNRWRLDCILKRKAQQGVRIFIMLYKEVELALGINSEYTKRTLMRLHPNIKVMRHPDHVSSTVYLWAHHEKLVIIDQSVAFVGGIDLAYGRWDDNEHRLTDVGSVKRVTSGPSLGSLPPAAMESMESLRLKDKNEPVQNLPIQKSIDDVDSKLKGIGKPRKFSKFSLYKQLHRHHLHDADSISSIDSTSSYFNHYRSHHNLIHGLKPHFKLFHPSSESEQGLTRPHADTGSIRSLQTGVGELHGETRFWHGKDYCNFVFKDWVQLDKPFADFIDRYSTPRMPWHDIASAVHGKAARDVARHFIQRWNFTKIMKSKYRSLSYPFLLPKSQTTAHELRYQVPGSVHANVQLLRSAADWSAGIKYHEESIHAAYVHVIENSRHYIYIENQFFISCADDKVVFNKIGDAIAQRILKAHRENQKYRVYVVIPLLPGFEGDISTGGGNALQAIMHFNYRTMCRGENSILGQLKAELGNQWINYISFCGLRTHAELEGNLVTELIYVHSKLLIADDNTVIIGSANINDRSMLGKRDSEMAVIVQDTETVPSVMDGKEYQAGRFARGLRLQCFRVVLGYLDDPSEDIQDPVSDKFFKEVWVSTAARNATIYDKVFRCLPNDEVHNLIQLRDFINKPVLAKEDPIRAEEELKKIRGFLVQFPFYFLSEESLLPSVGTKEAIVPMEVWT

MDR1 (P-gp) = test: Efflux ratio of apparent permeability from basolateral to apical side over apical to basolateral side in dog MDCK-MDR1 cells; format: ADME, cell-based, Canis lupus familiaris
Procedure, shortened: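 Efflux ratio calculated as Papp(B–A)/Papp(A–B) across MDR1-transfected MDCK monolayers.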

BCRP = test: Efflux ratio of apparent permeability from basolateral to apical side over apical to basolateral side in dog MDCK-BCRP cells; format: ADME, cell-based, Canis lupus familiaris

Structure (SMILES) | clearance [1] | IC50 (Phospholipase D2) | solubility kinetic [2] | CLint scaled [3] | CL free [4] | CLint scaled [5] | IC50 [6] | IC50 (Phospholipase D1) | efflux ratio (MDR1 (P-gp)) | efflux ratio (BCRP)
C[C@@H](CN1CCC2(CC1)C(=O)NCN2c1cccc(F)c1)NC(=O)c1ccc(Br)cc1 | 36 mL/min/kg | 67 nM | 3.8 µg/mL (≈ 7.76 µM) | 89 mL/min/kg | > 3800 mL/min/kg | 312 mL/min/kg | – | – | – | –
C[C@@H]1CN(C(=O)[C@H](C)N2CCC(n3c(=O)[nH]c4ccccc43)CC2)Cc2ccccc21 | – | 320 nM | – | > 200 mL/min/kg | – | > 300 mL/min/kg | 6 nM | 100 nM | 22 | –
CC(=O)N(C)CCN1CCC(n2c(=O)[nH]c3cc(Cl)ccc32)CC1 | – | > 10000 nM | – | – | – | – | 180 nM | 130 nM | 24 | –
C[C@@H](CN1CCC(n2c(=O)[nH]c3ccccc32)CC1)NC(=O)c1ccc(F)cc1 | – | 5600 nM | – | < 4 mL/min/kg | – | 170 mL/min/kg | 16 nM | 33 nM | 82 | –
C[C@@H](CN1CCC2(CC1)OC(=O)Nc1cccnc12)NC(=O)c1ccc(F)cc1 | 40 mL/min/kg | 4100 nM | 59 µg/mL (≈ 148 µM) | 13 mL/min/kg | 83 mL/min/kg | 48 mL/min/kg | 54 nM | 200 nM | 68 | –
C[C@@H](CN1CCC2(CC1)NC(=O)Nc1ccccc12)NC(=O)c1ccc(F)cc1 | 15 mL/min/kg | > 10000 nM | 51 µg/mL (≈ 129 µM) | 14 mL/min/kg | 74 mL/min/kg | 66 mL/min/kg | 720 nM | 280 nM | 67 | –
C[C@@H]1CNCCN1C(=O)[C@H](C)N1CCC(n2c(=O)[nH]c3ccccc32)CC1 | – | – | – | 12 mL/min/kg | – | 84 mL/min/kg | 180 nM | 140 nM | 5.4 | –
C[C@@H]1CN(C(=O)[C@H](C)N2CCC(n3c(=O)[nH]c4ccccc43)CC2)CCN1 | 39 mL/min/kg | – | – | < 5 mL/min/kg | 73 mL/min/kg | 29 mL/min/kg | 190 nM | 320 nM | 13 | –
C[C@@H](C(=O)N1CCNC(C)(C)C1)N1CCC(n2c(=O)[nH]c3ccccc32)CC1 | 39 mL/min/kg | 7000 nM | – | 8 mL/min/kg | 73 mL/min/kg | 56 mL/min/kg | 280 nM | 360 nM | 5.2 | –
C[C@@H](CN1CCC2(CC1)OC(=O)Nc1cc(F)ccc12)NC(=O)c1ccc(F)cc1 | – | 1000 nM | – | 68 mL/min/kg | – | 250 mL/min/kg | 78 nM | 71 nM | 42 | –
C[C@@H](CN1CCC2(CC1)c1ccccc1NC(=O)N2C)NC(=O)c1ccc(F)cc1 | – | > 10000 nM | 71 µg/mL (≈ 173 µM) | 39 mL/min/kg | – | 113 mL/min/kg | > 10000 nM | > 10000 nM | 93 | –
C[C@@H](CN1CCC2(CC1)OC(=O)NC[C@H]2c1cccc(F)c1)NC(=O)c1ccc(F)cc1 | 119 mL/min/kg | 64 nM | 61 µg/mL (≈ 138 µM) | 38 mL/min/kg | 308 mL/min/kg | 394 mL/min/kg | 2 nM | 22 nM | 12 | –
C[C@@H](CN1CCC(c2n[nH]c3ccccc23)CC1)NC(=O)c1ccc(F)cc1 | – | > 10000 nM | – | 42 mL/min/kg | – | 311 mL/min/kg | 4200 nM | 970 nM | 8 | –
C[C@@H](C(=O)N1CCC(F)(F)C1)N1CCC(n2c(=O)[nH]c3ccccc32)CC1 | 34 mL/min/kg | 2900 nM | – | 10 mL/min/kg | 192 mL/min/kg | > 300 mL/min/kg | 1200 nM | 170 nM | 2.5 | 1.2
C[C@H]1CN(C(=O)[C@H](C)N2CCC(n3c(=O)[nH]c4ccccc43)CC2)CCN1 | 39 mL/min/kg | 1100 nM | – | < 5 mL/min/kg | 73 mL/min/kg | < 10 mL/min/kg | 160 nM | 76 nM | 5.5 | 2.3
C[C@@H](CN1CCC(N2CCNC2=O)CC1)NC(=O)c1ccc(F)cc1 | – | > 10000 nM | – | < 4 mL/min/kg | – | 16 mL/min/kg | > 10000 nM | > 10000 nM | 7.7 | –
CC[C@H]1CN(C(=O)[C@H](C)N2CCC(n3c(=O)[nH]c4ccccc43)CC2)CCN1 | – | 920 nM | – | < 4 mL/min/kg | – | 59 mL/min/kg | 44 nM | 68 nM | 50 | –
C[C@@H](CN1CCC2(CC1)CC(=O)Nc1ccccc12)NC(=O)c1ccc(F)cc1 | 8.6 mL/min/kg | > 10000 nM | 59 µg/mL (≈ 149 µM) | 28 mL/min/kg | 42 mL/min/kg | 83 mL/min/kg | 460 nM | 490 nM | 11 | –
C[C@@H](CN1CCC(n2c(=O)oc3ccccc32)CC1)NC(=O)c1ccc(F)cc1 | – | > 10000 nM | – | 23 mL/min/kg | – | 314 mL/min/kg | > 10000 nM | 9300 nM | 2 | –
C[C@@H]1CN(C(=O)[C@H](C)N2CCC(n3c(=O)[nH]c4ccccc43)CC2)C[C@H](C)N1 | 45 mL/min/kg | 200 nM | – | 6.9 mL/min/kg | 68 mL/min/kg | 43 mL/min/kg | 32 nM | 40 nM | 14 | –
C[C@@H](CN1CCC2(CC1)OC(=O)Nc1ccncc12)NC(=O)c1ccc(F)cc1 | 48 mL/min/kg | 3200 nM | 58 µg/mL (≈ 146 µM) | 12 mL/min/kg | 69 mL/min/kg | 50 mL/min/kg | 78 nM | 110 nM | 47 | –
C[C@@H](CN1CCC2(CC1)OC(=O)Nc1ccccc12)NC(=O)c1ccc(F)cc1 | 40 mL/min/kg | 1300 nM | 76 µg/mL (≈ 191 µM) | 39 mL/min/kg | 172 mL/min/kg | 103 mL/min/kg | 74 nM | 66 nM | 218 | –
C[C@@H](C(=O)N1CCOCC1)N1CCC(n2c(=O)[nH]c3ccccc32)CC1 | 13 mL/min/kg | > 10000 nM | – | < 5 mL/min/kg | – | 162 mL/min/kg | 560 nM | 380 nM | 36 | 1.5
C[C@@H](CN1CCC(N2C(=O)Cc3ccccc32)CC1)NC(=O)c1ccc(F)cc1 | – | > 10000 nM | – | 42 mL/min/kg | – | 311 mL/min/kg | 1100 nM | 1200 nM | 8 | –
